One experiment concerns MCF7. Kind of experiment: Cytotoxicity against human MCF7 cells after 48 hrs by MTT assay. In kind it is functional, cell-based. An outline of the steps:
(§1)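 Cells kept in DMEM with 10% heat-inactivated FBS, 4.5 g/L D-glucose, sodium pyruvate and L-glutamine at 37 °C, 5% CO2. Seeded at 1 × 10^4 cells/well, left to adhere 24 h, then exposed 48 h to a range of concentrations at 0.05% (v/v) DMSO final. MTT added for 4 h, absorbance at 550 nm. Viability taken relative to control wells; IC50 from triplicates, mean ± SD.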
For orientation: Tetrazolium assays rely on reduction of a dye to a coloured formazan, in cell work by metabolically active cells.

Experiment [1] is described as follows: Cytotoxicity against human MCF7/ADR cells after 48 hrs by MTT assay. Type of experiment: functional, cell-based, NCI/ADR-RES. An outline of the steps:
as §1

The target in experiment [2] is T1, Tyrosine-protein phosphatase non-receptor type 1 (Homo sapiens, UniProt P18031).
T1 sequence (P18031 whole entry): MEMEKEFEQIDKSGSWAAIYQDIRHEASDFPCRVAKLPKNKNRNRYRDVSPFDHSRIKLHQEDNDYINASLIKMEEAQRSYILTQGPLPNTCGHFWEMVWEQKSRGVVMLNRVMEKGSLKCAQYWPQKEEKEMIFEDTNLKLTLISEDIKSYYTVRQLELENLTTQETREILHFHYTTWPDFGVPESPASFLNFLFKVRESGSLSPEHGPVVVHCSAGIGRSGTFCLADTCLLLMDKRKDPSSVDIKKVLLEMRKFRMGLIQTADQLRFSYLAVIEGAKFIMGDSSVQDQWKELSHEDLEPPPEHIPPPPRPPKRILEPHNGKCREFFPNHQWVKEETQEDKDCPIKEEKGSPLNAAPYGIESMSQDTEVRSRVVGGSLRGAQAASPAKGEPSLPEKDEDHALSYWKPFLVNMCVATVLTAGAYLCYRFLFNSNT
Kind of experiment: Inhibition of human recombinant PTP1B using p-nitrophenyl phosphate as substrate after 30 mins. The method in brief:
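Human recombinant enzyme (0.05–0.1 µg) with 2 mM p-NPP in 50 mM citrate pH 6.0, 0.1 M NaCl, 1 mM EDTA, 1 mM DTT, 37 °C for 30 min. IC50 by regression, mean ± SD of three replicates.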

Experiment [3] concerns MDA-MB-231. Kind of experiment: Cytotoxicity against human MDA-MB-231 cells after 48 hrs by MTT assay. In kind it is functional, cell-based. An outline of the steps: as §1
The subject of another experiment is NCI/ADR-RES. Kind of experiment: Ratio of tamoxifen IC50 to compound IC50 for human MCF7/ADR cells. Type of experiment: functional.
The test system of experiment [4] is MDA-MB-231. Kind of experiment: Ratio of tamoxifen IC50 to compound IC50 for human MDA-MB-231 cells. In kind it is functional.
Setting [5] is: Homo sapiens, MCF7, 48 h, read-out: IC50.
The mark [6] stands for this setting: Homo sapiens, NCI/ADR-RES, 48 h, read-out: IC50.
The mark [7] stands for this setting: Homo sapiens, MDA-MB-231, 48 h, read-out: IC50.

With `CC(C)=CCc1c2c(c(O)c3c(=O)c(-c4ccc(O)cc4)coc13)CC(C(C)(C)O)O2` (centres undefined) [ECHRENONE B10], the IC50 with MCF7 (setting [5]) amounted to 4.32 µM; in experiment [1] (setting [6]), 5.76 µM; in experiment [2] it was 24.2 µM; in the experiment on MDA-MB-231 [3] (setting [7]), 3.97 µM. Besides, the Ratio IC50 with NCI/ADR-RES was 1.93; with MDA-MB-231 [4], greater than 3.

`CC(C)=CCc1cc(-c2coc3c(CC=C(C)C)c(O)ccc3c2=O)ccc1O` [ERYSUBIN F]: the 50% inhibitory concentration (IC50) in experiment [2] is 7.8 µM.

With `COc1ccc([C@H]2COc3cc(O)cc(O)c3C2=O)cc1CC=C(C)C` [ERYTHRADDISON III], the IC50 worked out at 6.84 µM with MCF7 (setting [5]), 9.22 µM in experiment [1] (setting [6]), 4.6 µM in experiment [2] and 6.92 µM in the experiment on MDA-MB-231 [3] (setting [7]).

On to `CC(C)=CCc1cc2c(=O)c(-c3ccc(O)cc3O)coc2c(CC=C(C)C)c1O` [ERYTHRADDISON II], for which the IC50 in the experiment on MCF7 (setting [5]) is 11.4 µM; in experiment [1] (setting [6]) it was 6.75 µM; in experiment [2], 17.4 µM; with MDA-MB-231 [3] (setting [7]) it was 4.57 µM.

With `COc1cc2c(cc1[C@H]1COc3cc(O)cc(O)c3C1=O)C=CC(C)(C)O2` [ERYTHRADDISON IV], the IC50 in the experiment with MCF7 (setting [5]) came out at 11 µM; in experiment [1] (setting [6]) it was 6.06 µM; in experiment [2] it was 13.8 µM; in the experiment with MDA-MB-231 [3] (setting [7]) it was 6.34 µM.

`COC(c1c2c(c(O)c3c(=O)c(-c4ccc(O)cc4)coc13)C=CC(C)(C)O2)C(O)C(C)(C)O` (centres undefined) [ERYTHRADDISON I]: the concentration for half-maximal inhibition (IC50) result in the experiment on MCF7 (mcf7) was “Not Active”; in experiment [1] (nci/adr-res), “Not Active”; in experiment [2], greater than 30 µM; in the experiment with MDA-MB-231 [3] (mda-mb-231), “Not Active”.

On to `CC/C(=C(\c1ccccc1)c1ccc(OCCN(C)C)cc1)c1ccccc1` [TAMOXIFEN], for which the IC50 in the experiment on MCF7 (setting [5]) worked out at 11.4 µM.

By IC50 is commonly meant the concentration that gives 50% inhibition.

The values above are taken from ChEMBL document CHEMBL2157970, “New prenylated isoflavonoids as protein tyrosine phosphatase 1B (PTP1B) inhibitors from Erythrina addisoniae” (Bioorg Med Chem, 2012).
